From PubChem BioAssay
NSD2 inh – NSD2 histone methyltransferase inhibitors, primary screen, biochemical, AlphaScreen, single concentration, set 2; inhibition, % at 12.5 µM; Histone-lysine N-methyltransferase NSD2 (Homo sapiens), O96028; AID 743445, 2014; NSD2 peptide methylation, 120 min; actives 0.54% (n = 310,000); in the data active = inhibition above about 50%
MBD2 inh – inhibitors of MBD2 binding to methylated DNA, primary screen, biochemical, TR-FRET, DNA-binding domain, human. Methyl-CpG-binding domain protein 2 (Homo sapiens), Q9UBB5. MBD2 binding to methylated oligonucleotide. inhibition, % at 4.4 µM. actives 0.31% (n = 370,000); in the data active = inhibition above about 13%
TDP2 inh – human TDP2 enzyme inhibitors, primary screen, biochemical, epi absorbance, recombinant enzyme; Tyrosyl-DNA phosphodiesterase 2 (Homo sapiens), O95551; T5PNP hydrolysis, p-nitrophenol absorbance 415 nm; inhibition, % at 12.8 µM; actives 0.34% (n = 370,000);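 active = inhibition above the mean of all tested compounds plus 3 SD, set per campaign, cut at about 25% in these data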
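test system = human TDP2 enzyme | input = TDP2 enzyme at 120 nM final | medium = 50 mM Tris-HCl pH 7.5 with Mg2+, KCl, DTT, BSA | also added = T5PNP substrate, 5 mM | times = 2 h at 37 °C | technique = epi absorbance | benchmarks = high control without enzyme, low control DMSO plus TDP2 | replication = each compound tested once, singlicate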
CASP6 VEID inh – human caspase-6 inhibitors, primary screen, biochemical, VEID-R110 fluorescence, single point, set 2; actives 0.53% (n = 350,000); inhibition, % at 12.5 µM; purified caspase-6, Z-VEID-R110 cleavage fluorescence; AID 686996, 2013;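 active = mean inhibition across replicates at least about 35%, with every replicate also reaching that limit, limit read from the data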
LEDGF integ inh – blockers of LEDGF/p75-dependent integrase strand transfer – biochemical, TR-FRET, high throughput, primary screen. HIV-1 integrase (with human LEDGF/p75). TR-FRET IN-LEDGF/p75 DNA integration, Eu/Cy5. actives 0.64% (n = 370,000). inhibition, % at 3.7 µM;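 active = inhibition above the screen-wide mean plus 3 SD, cut at about 13% in these data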;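 note: signal is the Cy5 over europium emission ratio at 671 and 618 nm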
UHRF1 MBD2 ctr – UHRF1 methylated DNA binding inhibitors, primary screen, counter-screen for MBD2 inhibitor project, biochemical, TR-FRET, human UHRF1, single concentration. UHRF1 binding to methylated oligo. inhibition, % at 4.4 µM. actives 0.75% (n = 370,000); in the data active = inhibition above about 21%;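 note: UHRF1 SRA domain binding a hemimethylated CpG hairpin DNA probe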
IN multimer act – HIV-1 IN multimer formation enhancers, counter-screen for LEDGF/p75 integration inhibitor project, biochemical, TR-FRET. activation, % at 7.7 µM. TR-FRET HIV-1 integrase multimerization. shares compounds with LEDGF integ inh. actives 17% (n = 2,000); in the data active = activation above about 8.9%
TR-FRET interf – TR-FRET optical interference artefacts, confirmation, artefact control for LEDGF/p75-dependent integration inhibitor project, biochemical, HIV-1 IN multimerization. AID 1053135, 2014. inhibition, % at 7.7 µM. 2,000 tested, under 10 active. shares compounds with LEDGF integ inh. TR-FRET optical interference counterscreen;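 active = inhibition above the mean over all tested compounds plus 3 SD, which no compound reached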
LEDGF integ conf – inhibitors of HIV-1 IN-LEDGF/p75 DNA integration, confirmation, biochemical, TR-FRET | shares compounds with LEDGF integ inh | TR-FRET LEDGF/p75-dependent HIV-1 integration | inhibition, % at 3.7 µM | actives 36% (n = 2,000) | AID 1053136, 2014; in the data active = inhibition above about 14%
Large screens that a line does not name were inactive (follow-up assays come after a bar, where shown). In the library only some 1.8% were active in any assay of this set; here they are far more common.

Oc1ccc(-c2csc(Nc3ncccn3)n2)cc1O	LEDGF integ inh 17 | IN multimer act 27 | TR-FRET interf inactive | LEDGF integ conf inactive
O=C(CC1CS(=O)(=O)CC1CC(=O)Oc1ccccc1F)Oc1ccccc1F (stereo not drawn)	LEDGF integ inh 24 | IN multimer act inactive | TR-FRET interf inactive | LEDGF integ conf inactive
N#Cc1cc2c(=O)n3ccccc3nc2n(Cc2ccco2)c1=NC(=O)c1ccco1	LEDGF integ inh 30, UHRF1 MBD2 ctr 22 | IN multimer act inactive | TR-FRET interf inactive | LEDGF integ conf inactive
Cc1cc(=O)c2c(O)c(O)ccc2o1	LEDGF integ inh 14 (no result: CASP6 VEID inh) | IN multimer act 9.6 | TR-FRET interf inactive | LEDGF integ conf inactive
CCCNC(=O)c1cc(C2CCCN(S(=O)(=O)c3cccc4cccnc34)C2)on1 (stereo not drawn)	LEDGF integ inh 37 | IN multimer act inactive | TR-FRET interf inactive | LEDGF integ conf inactive
Cc1ccc(S(=O)(=O)Nc2ccc3c(c2)CC(=O)N([C@H](C)CO)C[C@H](C)[C@@H](CN(C)Cc2ccccc2)O3)cc1	none (no result: NSD2 inh, MBD2 inh, TDP2 inh, LEDGF integ inh, UHRF1 MBD2 ctr)
CCCCC(=O)Nc1cccc(NC(=S)NC(=O)C(C)C)c1	none
O=[N+]([O-])c1c(NCCCO)cc(SCc2ccco2)c2nonc12	LEDGF integ inh 38, UHRF1 MBD2 ctr 35 | IN multimer act inactive | TR-FRET interf inactive | LEDGF integ conf inactive
C[C@H](CO)N1C[C@H](C)[C@@H](CN(C)C(=O)C2CCOCC2)Oc2ncc(C#CC(C)(C)O)cc2C1=O	none (no result: NSD2 inh, MBD2 inh, TDP2 inh, LEDGF integ inh, UHRF1 MBD2 ctr)
Cc1ccc(CNC(=O)c2cc3c(=O)n4ccccc4nc3n(Cc3ccco3)c2=N)cc1	LEDGF integ inh 16 | IN multimer act 9.2 | TR-FRET interf inactive | LEDGF integ conf 21
COCC(=O)N(C)C[C@H]1Oc2ncc(C#C[C@H](C)O)cc2C(=O)N([C@@H](C)CO)C[C@@H]1C	none (no result: NSD2 inh, MBD2 inh, TDP2 inh, LEDGF integ inh, UHRF1 MBD2 ctr)
CC(NS(=O)(=O)c1ccc(Cl)cc1)C(=O)NCc1ccco1 (stereo not drawn)	LEDGF integ inh 18, UHRF1 MBD2 ctr 25 (no result: NSD2 inh, CASP6 VEID inh) | IN multimer act inactive | TR-FRET interf inactive | LEDGF integ conf inactive
Cc1nc2ccc(C(=O)OCc3nnc(-c4ccc(Br)cc4)o3)cc2nc1C	none
CN1CCN(C(=O)C[C@@H]2CC[C@@H]3[C@H](COC[C@H](O)CN3C(=O)C3CC3)O2)CC1	none (no result: NSD2 inh, MBD2 inh, TDP2 inh, LEDGF integ inh, UHRF1 MBD2 ctr)
COc1cc(/C=C/C(=O)OCC(=O)NC(=O)NC(C)C)ccc1OCC#N	none (no result: CASP6 VEID inh)
CN1CCN(c2ncnc3c2ncn3[C@H]2CN(Cc3ccc(Cl)cc3)C[C@@H](CO)O2)CC1	LEDGF integ inh 14 | IN multimer act inactive | TR-FRET interf inactive | LEDGF integ conf inactive
CCn1c(C)cc(/C=C2\NC(=O)N(Cc3ccccc3)C2=O)c1C	LEDGF integ inh 17 (no result: CASP6 VEID inh) | IN multimer act inactive | TR-FRET interf inactive | LEDGF integ conf inactive
Cc1coc2c1c(C)cc1oc(=O)c(Cc3ccccc3)c(C)c12	LEDGF integ inh 15 (no result: CASP6 VEID inh) | IN multimer act inactive | TR-FRET interf inactive | LEDGF integ conf inactive
CCN(CC)c1ccc(N=Cc2ccc([N+](=O)[O-])o2)cc1	LEDGF integ inh 41, UHRF1 MBD2 ctr 25 | IN multimer act inactive | TR-FRET interf inactive | LEDGF integ conf 18
C[C@@H]1CN([C@H](C)CO)S(=O)(=O)c2ccc(C#CCN(C)C)cc2O[C@H]1CN(C)Cc1ccccc1	none (no result: NSD2 inh, MBD2 inh, TDP2 inh, LEDGF integ inh, UHRF1 MBD2 ctr)
Oc1ccc(-c2csc(Nc3ncccn3)n2)c(O)c1	none
CCC(=O)N1[C@@H]2c3cccc(=O)n3C[C@@H]2[C@@H](CO)[C@@H]1C(=O)NC1CCCC1	none (no result: NSD2 inh, MBD2 inh, TDP2 inh, LEDGF integ inh, UHRF1 MBD2 ctr)
CCCCC(=O)Nc1cccc(NC(=O)CC)c1	LEDGF integ inh 25 (no result: CASP6 VEID inh) | IN multimer act inactive | TR-FRET interf inactive | LEDGF integ conf inactive
O=C(c1cccc(NS(=O)(=O)c2ccccc2)c1)N1CCCC1	none
O=C(Nc1cccc(S(=O)(=O)N2CCCC2)c1)c1ccc2ccccc2n1	none
CNC[C@H]1Oc2ncc(Br)cc2C(=O)N([C@H](C)CO)C[C@H]1C	none (no result: NSD2 inh, MBD2 inh, TDP2 inh, LEDGF integ inh, UHRF1 MBD2 ctr)
Cc1ccc(NC(=O)C2CCCN2C(=O)NC2CCCCC2)cc1C (stereo not drawn)	LEDGF integ inh 53 | IN multimer act inactive | TR-FRET interf inactive | LEDGF integ conf inactive
O=C(Nc1ccc2c(c1)[C@H]1C[C@@H](CC(=O)N3CCc4ccccc4C3)O[C@@H](CO)[C@H]1O2)C1CCOCC1	none (no result: NSD2 inh, MBD2 inh, TDP2 inh, LEDGF integ inh, UHRF1 MBD2 ctr)
COc1ccc2c3c(n(C)c2c1)[C@H](CO)N(CC1CC1)CC31CN(C(=O)c2ccc3c(c2)OCO3)C1	none (no result: NSD2 inh, MBD2 inh, TDP2 inh, LEDGF integ inh, UHRF1 MBD2 ctr)
C[C@@H](NC(=O)C[C@@H]1C=C[C@@H](NC(=O)C2CCC2)[C@H](CO)O1)c1ccccc1	none (no result: NSD2 inh, MBD2 inh, TDP2 inh, LEDGF integ inh, UHRF1 MBD2 ctr)
CCNC1=C(Cl)C(=O)c2ccccc2C1=O	none (no result: CASP6 VEID inh)
CCc1ccc(Nc2n[n+](C)c(-c3ccncc3)s2)cc1	LEDGF integ inh 42 (no result: NSD2 inh) | IN multimer act inactive | TR-FRET interf inactive | LEDGF integ conf inactive
CN1C(=O)c2cc(NC(=O)c3ccc(F)c(F)c3)ccc2OC[C@H]2O[C@@H](CC(=O)Nc3ccc4c(c3)COC4)CC[C@@H]21	none (no result: NSD2 inh, MBD2 inh, TDP2 inh, LEDGF integ inh, UHRF1 MBD2 ctr)
Cc1nc(SCC(=O)NCc2ccc3c(c2)OCO3)c(C#N)c2c1CCCC2	LEDGF integ inh 91 (no result: CASP6 VEID inh) | IN multimer act inactive | TR-FRET interf inactive | LEDGF integ conf inactive
COc1ccccc1NC(=O)N1CC(=O)N2[C@H](CO)[C@@H](c3ccc(-c4ccc(C)cc4)cc3)[C@@H]2C1	none (no result: NSD2 inh, MBD2 inh, TDP2 inh, LEDGF integ inh, UHRF1 MBD2 ctr)
CNc1ccc(Br)cc(C(=O)/C=C/c2ccc(OC)cc2OC)c1=O	LEDGF integ inh 13 (no result: NSD2 inh, CASP6 VEID inh) | IN multimer act inactive | TR-FRET interf inactive | LEDGF integ conf inactive
